The record followed here is ChEMBL document CHEMBL1150062, “Phospholipase A2 inhibitors from marine organisms” (J Nat Prod, 1992).

The source made the active and inactive calls. The calls are words filed in the database; no cut-off is given here.

One assay deals with T1, Phospholipase A2 (Apis mellifera) (UniProt B7UUK1).
T1 sequence (whole entry): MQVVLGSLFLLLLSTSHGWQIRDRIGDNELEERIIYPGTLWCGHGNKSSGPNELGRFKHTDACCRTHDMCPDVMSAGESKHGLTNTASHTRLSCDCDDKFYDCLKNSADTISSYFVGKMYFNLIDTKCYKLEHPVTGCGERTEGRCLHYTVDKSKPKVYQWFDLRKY
As to the kind of experiment: Inhibition of bee venom PLA2 assessed as inactivation of enzyme at 2 ug/ml. Details: scale not given: the % may be the effect or the level left.
Settings: not given
As for `CC(=O)O[C@@H]1O[C@H]2OC(=O)[C@H](C)C3=C([C@@]4(C)CCCC(C)(C)C4)C[C@@H](OC(C)=O)[C@@H]1[C@H]32`, the Activity stood at 60%. Still for that read-out and setting: the result for `CC1=C[C@H]2Cc3occc3C(C)(C)[C@H]2CC1` reads “inactive”. As to `CC1=CC2C[C@]34OC(=O)C[C@]3(O4)C(C)(C)C2CC1` (stereo partly specified), the outcome was inactive. The same measure, in the same setting: the figure for `CCCC(=O)O[C@@H]1C[C@H]2C(C)(C)CCC[C@]2(C)C2CC[C@H]3C(=O)O[C@H]4O[C@@H](O)[C@]21[C@H]43` (stereo partly specified) is 65%; for `CC1=C[C@H]2Cc3ccoc3C(C)(C)[C@H]2CC1` it is “inactive”. Same read-out and setting: the figure for `CC1=CC2C[C@]3(O)OC(=O)C=C3C(C)(C)C2CC1` (stereo partly specified) is 60%. On the same count and under the same terms, the figure for `CC1=CC(CC2=CC(=O)OC2O)C(C(C)C)CC1` (stereo unspecified) is 60%; for `CCCC(=O)O[C@H]1[C@@H](OC(C)=O)[C@@]23C(CC[C@H]4C(=O)O[C@@H](O[C@H]2O)[C@H]43)[C@@]2(C)CCCC(C)(C)[C@H]12` (stereo partly specified) it is 50%; for `CCCC(=O)O[C@H]1[C@@H](O)[C@@]23C(CC[C@H]4C(=O)O[C@@H](O[C@H]2O)[C@H]43)[C@@]2(C)CCCC(C)(C)[C@@H]12` (stereo partly specified) it is 44%. For the molecule `C=C1CCCC(C)(C)[C@@H]2CC[C@@](C)([C@H]3[C@H]4CC(=O)O[C@H]4O[C@H]3O)[C@H]12`, the Activity came out at 48%. As to `C=C([C@@H]1[C@@H](OC(C)=O)O[C@@H]2OC(=O)C[C@@H]21)[C@H]1CC[C@H]2C(C)(C)CCC[C@]12C`, the Activity was 66%.

The target of another assay is T2, Phospholipase A2, membrane associated (Homo sapiens) (UniProt P14555).
T2 sequence (whole entry): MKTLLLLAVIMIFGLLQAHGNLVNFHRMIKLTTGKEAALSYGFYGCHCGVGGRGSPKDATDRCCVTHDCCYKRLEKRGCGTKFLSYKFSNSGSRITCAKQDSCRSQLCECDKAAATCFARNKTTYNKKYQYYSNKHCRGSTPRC
As to the kind of experiment: Inhibition of human synovial fluid-PLA2. Conditions: concentration not given here.
As for `CC1=C(CC/C(C)=C/CC/C(C)=C/CCC2=CC(=O)OC2O)C(C)(C)CCC1` (stereo unspecified) [LUFFARIELLOLIDE], the inhibition – broadly, the drop in the measured response relative to a control, in per cent – was 98%.

Another assay has as its target T1, Phospholipase A2 (Apis mellifera). Nature of the assay: Inhibition of bee venom PLA2 assessed as inactivation of enzyme at 1.6 ug/ml. Details: scale not given: the % may be the effect or the level left.
Settings: not given
Put shortly:
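³H-dipalmitoyl phosphatidylcholine (1.36 mM, Triton X-100 mixed micelles) in 10 mM HEPES, 1 mM CaCl2, pH 7.4. Bee venom PLA2 (100 units/ml) preincubated 1 h at 41° with compound from 10 mg/ml stock, then added to substrate for 15 sec at 41°. Acid-quenched, released palmitic acid extracted and scintillation counted, corrected for background and extraction efficiency. % inactivation vs vehicle, triplicate mean.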
On to `Oc1cc(Cc2c(O)cc(O)c(Br)c2O)c(Br)c(Br)c1O`, for which the Activity stood at 96%. Still for that read-out and setting: the result for `Oc1cc(Cc2c(O)c(Br)c(O)c(Cc3cc(O)c(O)c(Br)c3Br)c2O)c(Br)c(Br)c1O` reads 96%.

For the next assay the target is unchanged. As to the kind of experiment: Inhibition of bee venom PLA2 at 4 uM.
Settings: not given
As to `CC1(C)CCC[C@]2(C)[C@H]3C[C@@H](O)[C@]4(C)[C@H](C=O)C(C=O)=CC[C@H]4[C@]3(C)CC[C@@H]12`, the inhibition was under 70%.

In another assay the target is T3, Phospholipase A2 (Apis mellifera, UniProt B7UUK1).
T3 sequence (B7UUK1 whole entry): T1 sequence (whole entry)
As to the kind of experiment: (§1) Inhibition of bee venom PLA2.
Settings: not given
As for `CC(=O)O[C@H]1C[C@@H]2[C@@]3(C)CCCC(C)(C)[C@@H]3CC[C@@]2(C)[C@@H]2CC=C(C=O)[C@H](C=O)[C@@]12C` [SCALARADIAL], the IC50 (usually the concentration needed to halve the response being measured) was found to be 70 nM. The same measure, in the same setting: the result for `CC1=C(CC/C(C)=C/CC/C(C=O)=C\C=C\C2=CC(=O)O[C@H]2O)C(C)(C)CCC1` reads 280 nM; that for `CC1(C)CCC[C@]2(C)[C@H]3C[C@@H](O)[C@]4(C)[C@@H](C=O)C(C=O)=CC[C@H]4[C@]3(C)CC[C@@H]12`, 200 nM; that for `CC1=C(CC/C(C)=C/CCC2=CC[C@H](C3=CC(=O)O[C@H]3O)O[C@H]2O)C(C)(C)CCC1` [MANOALIDE], 40 nM. As to `CC1=C(CC/C(C)=C/CC/C(C)=C/CCC2=CC(=O)OC2O)C(C)(C)CCC1` (stereo unspecified) [LUFFARIELLOLIDE], inhibition was half-maximal at 230 nM (IC50).

In a further assay the target is T1, Phospholipase A2 (Apis mellifera). The description is as §1.
Settings: not given
Take `C=C1CCC[C@H]2[C@](C)(CC3=C(O)C(=O)C=C(OC)C3=O)[C@@H](C)CC[C@]12C`: the result was inactive.
